The values that follow come from publication PMC3049929 (Journal of medicinal chemistry, 2008).

Data set [1] has as its system PfPFT (P. falciparum protein farnesyltransferase). The data set is described as follows: PfPFT [3H] scintillation proximity assay. In kind it is biochemical. As to conditions: rat PFT IC50 / PfPFT IC50. (In a scintillation proximity assay essentially only radioactivity close to the scintillant gives light.)
Data set [2] concerns P. falciparum 3D7 (chloroquine-sensitive). In kind it is cell-based. As to conditions: Plasmodium falciparum, 3D7, Erythrocyte, 48 h, read-out: ED50 (nM) 3D7. The gist of the method:
(§1)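 Parasites cultured in type A+ human erythrocytes (2% hematocrit) in RPMI-1640 with 20% heat-inactivated type A+ human plasma, under 5% CO2/5% O2/90% N2. Test compound in DMSO added to culture at 0.5% parasitemia and 0.5% hematocrit. Incubated 37 °C for 48 h, then [8-3H]hypoxanthine (0.3 µCi) added for a further 24 h. Cells harvested to filter mats and counted by β-scintillation. Uninfected-erythrocyte background subtracted; DMSO-only wells taken as 100% growth. ED50 from linear regression of incorporation vs concentration.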

Another data set addresses rat PFT (Rattus norvegicus, UniProt Q02293+Q04631). Briefly: rat PFT [3H] scintillation proximity assay. In kind it is biochemical.
For data set [3], the system named is P. falciparum K1 (chloroquine-resistant, pyrimethamine-resistant). In kind it is cell-based. As to conditions: Plasmodium falciparum, K1, Erythrocyte, 48 h, read-out: ED50 (nM) K1. The gist of the method:
as §1

The test system is the same in data set [4]. As to conditions: strain K1, infected erythrocytes; previously published data ref 26, 27; cited from earlier work.
For data set [5], the system named is P. falciparum 3D7 (chloroquine-sensitive). As to conditions: strain 3D7, infected erythrocytes; previously published data ref 26, 27; cited from earlier work.
The target in data set [6] is T1, PfPFT (P. falciparum protein farnesyltransferase) (Plasmodium falciparum, UniProt Q5EI73+Q5EI74). As to conditions: 50 nM inhibitor concentration; previously published data ref 26, 27; cited from earlier work.
The conditions of data set [7]: incubation with liver microsomes; cited from earlier work.
Data set [8] concerns the target T1, PfPFT (P. falciparum protein farnesyltransferase). Briefly: PfPFT [3H] scintillation proximity assay. In kind it is biochemical. As to conditions: for inhibition at 0.05 µM: read-out: Inhibition of PfFTase (%) 50 nM; for Inhibition of PfFTase (%) 50 nM: 50 nM inhibitor concentration.

Where two headings read alike, the source gives them in different places.

As for `Cn1cnc(S(=O)(=O)N(CC2CCN(C(=O)OC(C)(C)C)CC2)[C@@H]2CCC[C@@H]2N(Cc2cncn2C)c2ccc(C#N)cc2)c1` (racemic) [6d, (±)-[N-(N-tert-Butoxycarbonylpiperidin-4-ylmethyl)-N-{cis-2-[(4-cyanophenyl)(3-methyl-3H-imidazol-4-ylmethyl)amino]cyclopentyl}]-1-methyl-1H-imidazole-4-sulfonamide], the “Selectivity (ratio of rat to P. falciparum PFT IC50 values)” value in [1] is recorded as >2.9 fold. The IC50 in data set [2] is 3000 nM; against rat PFT it was > 1 µM.
`Cn1cnc(S(=O)(=O)N(CC2CCN(C(=O)OC(C)(C)C)CC2)[C@H]2CCC[C@@H]2N(Cc2cncn2C)c2ccc(C#N)cc2)c1` (racemic) [7d, (±)-[N-(N-tert-Butoxycarbonylpiperidin-4-ylmethyl)-N-{trans-2-[(4-cyanophenyl)(3-methyl-3H-imidazol-4-ylmethyl)amino]cyclopentyl}]-1-methyl-1H-imidazole-4-sulfonamide]: in data set [1], the “Selectivity (ratio of rat to P. falciparum PFT IC50 values)” value was >100 fold. Moreover, the IC50 in [3] was 600 nM; at rat PFT, > 1 µM.
On to `Cn1cnc(S(=O)(=O)N(Cc2ccsc2)[C@@H]2CC[C@@H](N(Cc3cncn3C)c3ccc(C#N)cc3)C2)c1` (racemic) [9c, (±)-[N-(Thiophen-3-ylmethyl)-N-{trans-3-[(4-cyanophenyl)(3-methyl-3H-imidazol-4-ylmethyl)amino]cyclopentyl}]-1-methyl-1H-imidazole-4-sulfonamide], for which the IC50 in data set [2] worked out at 1500 nM; in [3], 1200 nM.
For `Cn1cnc(S(=O)(=O)N(CC2CCN(C(=O)OC(C)(C)C)CC2)[C@@H]2CC[C@@H](N(Cc3cncn3C)c3ccc(C#N)cc3)C2)c1` (racemic) [9d, (±)-[N-(N-tert-Butoxycarbonylpiperidin-4-ylmethyl)-N-{trans-3-[(4-cyanophenyl)(3-methyl-3H-imidazol-4-ylmethyl)amino]cyclopentyl}]-1-methyl-1H-imidazole-4-sulfonamide] the same measures were 310 nM and 80 nM.
Take `Cn1cnc(S(=O)(=O)N(CC2CCN(c3ncccn3)CC2)[C@@H]2CC[C@@H](N(Cc3cncn3C)c3ccc(C#N)cc3)C2)c1` (racemic) [9e, (±)-[N-{N-(2-Pyrimidinyl)-piperidin-4-ylmethyl}-N-{trans-3-[(4-cyanophenyl)(3-methyl-3H-imidazol-4-ylmethyl)amino]cyclopentyl}]-1-methyl-1H-imidazole-4-sulfonamide]: the IC50 turned out to be 2600 nM in [2] and 1500 nM in data set [3].
Regarding `Cn1cnc(S(=O)(=O)N(CCN(Cc2cncn2C)c2ccc(C#N)cc2)Cc2ccccc2)c1` [1a], the “ED50 (nM) K1” value in [4] is 375 nM. The “ED50 (nM) 3D7” value in [5] is listed as 349 nM.
Take `Cc1ccccc1CN(CCN(Cc1cncn1C)c1ccc(C#N)cc1)S(=O)(=O)c1cn(C)cn1` [1b]: the “ED50 (nM) K1” value in data set [4] is listed as 150 nM. The “ED50 (nM) 3D7” value in [5] is 93 nM.
With `Cn1cnc(S(=O)(=O)N(CCN(Cc2cncn2C)c2ccc(C#N)cc2)Cc2ccsc2)c1` [1c], the “ED50 (nM) K1” value in [4] is reported as 240 nM. Besides, the “ED50 (nM) 3D7” value in data set [5] was 150 nM. In data set [6], the “Inhibition of PfFTase (%) 50 nM” value is given as 100%.
With `Cn1cnc(S(=O)(=O)N(CCN(Cc2cncn2C)c2ccc(C#N)cc2)CC2CCN(C(=O)OC(C)(C)C)CC2)c1` [1d], the “ED50 (nM) K1” value in data set [4] was 54 nM. Also, the “ED50 (nM) 3D7” value in data set [5] is 88 nM. The metabolic stability result in data set [7] is on record as “limited”.
As for `Cn1cnc(S(=O)(=O)N(CCN(Cc2cncn2C)c2ccc(C#N)cc2)CC2CCN(c3ncccn3)CC2)c1` [1e], in [4], the “ED50 (nM) K1” value is 85 nM. Moreover, in data set [5], the “ED50 (nM) 3D7” value is 130 nM.
In the case of `Cc1ccccc1CN(CCCN(Cc1cncn1C)c1ccc(C#N)cc1)S(=O)(=O)c1cn(C)cn1` [2b, [N-(2-Methylbenzyl)-N-3-{(4-cyanophenyl)(3-methyl-3H-imidazol-4-ylmethyl)amino}propyl]-1-methyl-1H-imidazole-4-sulfonamide], the IC50 in data set [2] and in data set [3] was 2900 nM in each case.
Consider `Cn1cnc(S(=O)(=O)N(CCCN(Cc2cncn2C)c2ccc(C#N)cc2)Cc2ccsc2)c1` [2c, [N-(Thiophen-3-ylmethyl)-N-3-{(4-cyanophenyl)(3-methyl-3H-imidazol-4-ylmethyl)amino}propyl]-1-methyl-1H-imidazole-4-sulfonamide], for which the results for the IC50 in [2] and in data set [3] were 2800 nM and 2200 nM, respectively.
On the same counts, the results for `Cn1cnc(S(=O)(=O)N(CCCN(Cc2cncn2C)c2ccc(C#N)cc2)CC2CCN(C(=O)OC(C)(C)C)CC2)c1` [2d, [N-(N-tert-Butoxycarbonylpiperidin-4-ylmethyl)-N-3-{(4-cyanophenyl)(3-methyl-3H-imidazol-4-ylmethyl)amino}propyl]-1-methyl-1H-imidazole-4-sulfonamide] are 330 nM and 190 nM.
For `Cn1cnc(S(=O)(=O)N(Cc2ccccc2)CC(C)(C)N(Cc2cncn2C)c2ccc(C#N)cc2)c1` [3a, [N-Benzyl-N-{(4-cyanophenyl)(3-methyl-3H-imidazol-4-ylmethyl)amino}-2,2-dimethylethyl]-1-methyl-1H-imidazole-4-sulfonamide], the IC50 in data set [2] turned out to be 160 nM; in [3] it was 55 nM.
For `Cc1ccccc1CN(CC(C)(C)N(Cc1cncn1C)c1ccc(C#N)cc1)S(=O)(=O)c1cn(C)cn1` [3b, [N-(2-Methylbenzyl)-N-{(4-cyanophenyl)(3-methyl-3H-imidazol-4-ylmethyl)amino}-2,2-dimethylethyl]-1-methyl-1H-imidazole-4-sulfonamide] the same measures were 210 nM and 75 nM.
For `Cn1cnc(S(=O)(=O)N(CC2CCN(C(=O)OC(C)(C)C)CC2)CC(C)(C)N(Cc2cncn2C)c2ccc(C#N)cc2)c1` [3d, [N-(N-tert-Butoxycarbonylpiperidin-4-ylmethyl)-N-{(4-cyanophenyl)(3-methyl-3H-imidazol-4-ylmethyl)amino}-2,2-dimethylethyl]-1-methyl-1H-imidazole-4-sulfonamide] the same measures were 400 nM and 250 nM.
As for `Cn1cnc(S(=O)(=O)N(CC2CCN(c3ncccn3)CC2)CC(C)(C)N(Cc2cncn2C)c2ccc(C#N)cc2)c1` [3e, [N-{N-(2-Pyrimidinyl)-piperidin-4-ylmethyl}-N-{(4-cyanophenyl)(3-methyl-3H-imidazol-4-ylmethyl)amino}-2,2-dimethylethyl]-1-methyl-1H-imidazole-4-sulfonamide], the IC50 in data set [2] was 180 nM; in data set [3], 75 nM.
Take `Cn1cnc(S(=O)(=O)N(CC(=O)N(Cc2cncn2C)c2ccc(C#N)cc2)Cc2ccccc2)c1` [4a, 2-[Benzyl(1-methyl-1H-imidazole-4-sulfonyl)amino]-N-(4-cyanophenyl)-N-(3-methyl-3H-imidazol-4-ylmethyl)acetamide]: in data set [8], the inhibition at 0.05 µM came out at 0%.
The same measure, in the same setting: the value for `Cn1cnc(S(=O)(=O)N(CC(=O)N(Cc2cncn2C)c2ccc(C#N)cc2)CC2CCN(C(=O)OC(C)(C)C)CC2)c1` [4d, 2-[(N-tert-Butoxycarbonylpiperidin-4-ylmethyl)(1-methyl-1H-imidazole-4-sulfonyl)amino]-N-(4-cyanophenyl)-N-(3-methyl-3H-imidazol-4-ylmethyl)acetamide] was 0%; that for `Cn1cnc(S(=O)(=O)N(CCC(=O)N(Cc2cncn2C)c2ccc(C#N)cc2)Cc2ccccc2)c1` [5a, 3-[Benzyl-(1-methyl-1H-imidazole-4-sulfonyl)amino]-N-(4-cyanophenyl)-N-(3-methyl-3H-imidazol-4-ylmethyl)propanamide] was 0%; that for `Cn1cnc(S(=O)(=O)N(CCC(=O)N(Cc2cncn2C)c2ccc(C#N)cc2)CC2CCN(C(=O)OC(C)(C)C)CC2)c1` [5d, 3-[(N-tert-Butoxycarbonylpiperidin-4-ylmethyl)(1-methyl-1H-imidazole-4-sulfonyl)amino]-N-(4-cyanophenyl)-N-(3-methyl-3H-imidazol-4-ylmethyl)propanamide] was 0%.
For `Cn1cnc(S(=O)(=O)N(CC2CCN(C(=O)OC(C)(C)C)CC2)[C@H]2CC[C@@H](N(Cc3cncn3C)c3ccc(C#N)cc3)CC2)c1` [10d, (±)-[N-(N-tert-Butoxycarbonylpiperidin-4-ylmethyl)-N-{cis-4-[(4-cyanophenyl)(3-methyl-3H-imidazol-4-ylmethyl)amino]cyclohexyl}]-1-methyl-1H-imidazole-4-sulfonamide], in [8], the “Inhibition of PfFTase (%) 50 nM” value is on record as “no inhibitory activity” and the inhibition at 0.05 µM stood at 0%. Moreover, in [3], the IC50 worked out at 650 nM.
On the same counts, the results for `Cn1cnc(S(=O)(=O)N(CC2CCN(C(=O)OC(C)(C)C)CC2)[C@H]2CC[C@H](N(Cc3cncn3C)c3ccc(C#N)cc3)CC2)c1` [11d, (±)-[N-(N-tert-Butoxycarbonylpiperidin-4-ylmethyl)-N-{trans-4-[(4-cyanophenyl)(3-methyl-3H-imidazol-4-ylmethyl)amino]cyclohexyl}]-1-methyl-1H-imidazole-4-sulfonamide] are “no inhibitory activity”, 0% and 1200 nM.

As a reminder, the inhibition is the percentage by which the read-out fell short of the control.
